For experiment [1], the target named is T1, rat MOR (C6-MOR) (Rattus norvegicus, UniProt P33535). Description: [3H]-diprenorphine competitive displacement binding, C6-MOR membranes. The method in brief: (§1)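 Membranes came from C6 glioma cells stably expressing rat MOR or DOR, or CHO cells stably expressing human KOR. Membranes (20 μg protein) in 50 mM Tris-HCl pH 7.4 were incubated with 0.2 nM [³H]-diprenorphine and varying test compound concentrations for 1 h at room temperature, then filtered on GF/C. Nonspecific binding was defined with 10 μM naloxone. Ki came from logistic nonlinear regression; at least three assays in duplicate.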

In experiment [2] the target is T2, rat DOR (C6-DOR) (Rattus norvegicus, UniProt P33533). Description: Stimulation of [35S]-GTPγS binding, C6-DOR membranes. Type of experiment: biochemical. The note with it: for EC50 DOR: [35S]-GTPγS binding, mean (SEM); for EC50 DOR / % stimulation DOR: dns: does not stimulate; for % stimulation DOR: percent maximal stimulation relative to DPDPE at 10 μM. The method in brief: (§2)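 Rat MOR or DOR (C6) and human KOR (CHO) membranes (10–20 μg protein) were incubated 1 h at 25 °C in 50 mM Tris-HCl, 100 mM NaCl, 5 mM MgCl₂, pH 7.4, with 0.1 nM [³⁵S]-GTPγS, 30 μM GDP and varying test compound concentrations, then filtered on GF/C. % stimulation was taken relative to 10 μM DAMGO (MOR), DPDPE (DOR) or U69,593 (KOR). EC50 came from nonlinear regression; at least three assays in duplicate.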

Experiment [3] concerns the target T3, human KOR (CHO-KOR) (Homo sapiens, UniProt P41145). Description: Stimulation of [35S]-GTPγS binding, CHO-KOR membranes. It is filed as biochemical. The note with it: for % stimulation KOR: percent maximal stimulation relative to U69,593 at 10 μM; for % stimulation KOR / EC50 KOR: dns: does not stimulate; for EC50 KOR: [35S]-GTPγS binding, mean (SEM). The method, boiled down: as §2

Experiment [4] has as its target T1, rat MOR (C6-MOR). Nature of the experiment: Stimulation of [35S]-GTPγS binding, C6-MOR membranes. It is filed as biochemical. The note with it: for % stimulation MOR: percent maximal stimulation relative to DAMGO at 10 μM; for Emax: read-out: % stimulation MOR. The method, boiled down: as §2
On the technique in general: GTPγS resists hydrolysis and so accumulates on activated G proteins.

Experiment [5] concerns the target T3, human KOR (CHO-KOR). Description: [3H]-diprenorphine competitive displacement binding, CHO-KOR membranes. The method, boiled down:
as §1

In experiment [6] the target is T2, rat DOR (C6-DOR). Description: [3H]-diprenorphine competitive displacement binding, C6-DOR membranes. The method in brief: as §1
Where [7] appears, read: displacement of [3H]-diprenorphine, mean (SEM), n = 3.

Molecules are shown by their SMILES. Where “and” joins values, the source holds several entries; their conditions need not be identical. Equal values may be shown once. Entries after “also recorded” stand apart in the source; their conditions may differ.

In general, EC50 refers to the midpoint of the concentration-response curve. One may read the Ki as a measure of affinity in units of concentration, obtained from inhibition or displacement. For the compound `Cc1cc(O)cc(C)c1C[C@H](N)C(=O)N[C@@H]1CCNc2ccc(CC3Cc4cccc(O)c4C3)cc21` (stereo partly drawn) [Compound 8c], at rat MOR (C6-MOR) [1] (setting [7]), the “Binding, Ki MOR” value is on record as “subnanomolar binding affinity”. In addition, on rat DOR (C6-DOR) [2], the “EC50 DOR” value was “dns^d” and the “% stimulation DOR” value is on record as “no stimulation at DOR; also recorded: dns^d”. Moreover, at human KOR (CHO-KOR) [3], a half-maximal effect (EC50) was put at 25 nM; the “% stimulation KOR” value is 92% and 92 (3.6) %. For the same compound, the “% stimulation MOR” value on rat MOR (C6-MOR) [4] (dns: does not stimulate) was 66 (3.3) %. On human KOR (CHO-KOR) [5], the Ki turned out to be 0.77 nM. Besides, the “Binding, Ki KOR” value at human KOR (CHO-KOR) [5] (setting [7]) was “subnanomolar binding affinity”.
For the compound `COc1cccc(Cc2ccc3c(c2)[C@H](NC(=O)[C@@H](N)Cc2c(C)cc(O)cc2C)CCN3)c1` [Compound 4b], the Ki at rat MOR (C6-MOR) [1] turned out to be 0.11 nM. On rat DOR (C6-DOR) [2], the EC50 turned out to be 230 nM and the “% stimulation DOR” value is 10 (2.6) %. At human KOR (CHO-KOR) [3], the “EC50 KOR” value is on record as “dns^d” and the “% stimulation KOR” value is recorded as “displayed no agonist effect; also recorded: dns^d”. At rat MOR (C6-MOR) [4], the EC50 came to 4.4 nM and the Emax amounted to 99%. The same compound displayed a Ki on human KOR (CHO-KOR) [5] of 27 nM. Besides, the inhibition constant (Ki) on rat DOR (C6-DOR) [6] was 5.4 nM.
As for `COc1ccccc1Cc1ccc2c(c1)[C@H](NC(=O)[C@@H](N)Cc1c(C)cc(O)cc1C)CCN2` [Compound 4a], the Ki at rat MOR (C6-MOR) [1] was found to be 0.34 nM; on human KOR (CHO-KOR) [5], 54 nM; on rat DOR (C6-DOR) [6] it was 6.5 nM. In addition, the EC50 at rat DOR (C6-DOR) [2] came out at 130 nM; on human KOR (CHO-KOR) [3], 1000 nM; on rat MOR (C6-MOR) [4], 8.9 nM. In addition, on rat DOR (C6-DOR) [2], the “% stimulation DOR” value was 16 (2.2) %. Besides, the Emax at rat MOR (C6-MOR) [4] was 91%.
Take `COc1ccc2c(c1)CC(Cc1ccc3c(c1)[C@H](NC(=O)[C@@H](N)Cc1c(C)cc(O)cc1C)CCN3)C2` (stereo partly drawn) [Compound 8b]: the Ki on rat MOR (C6-MOR) [1] stood at 0.08 nM. Also, on rat DOR (C6-DOR) [2], the “EC50 DOR” value is reported as “dns^d” and the “% stimulation DOR” value is on record as “dns^d”. Further, on human KOR (CHO-KOR) [3], the “EC50 KOR” value is “dns”; the “% stimulation KOR” value is “low affinity KOR antagonists and dns”. This compound also yielded an EC50 on rat MOR (C6-MOR) [4] of 7.9 nM. The “% stimulation MOR” value at rat MOR (C6-MOR) [4] (dns: does not stimulate) is reported as 22 (3.7) %. The Ki on human KOR (CHO-KOR) [5] stood at 33 nM.
`COc1ccc(Cc2ccc3c(c2)[C@H](NC(=O)[C@@H](N)Cc2c(C)cc(O)cc2C)CCN3)cc1` [Compound 4c] yielded a Ki on rat MOR (C6-MOR) [1] of 0.29 nM. Further, on rat DOR (C6-DOR) [2], the “EC50 DOR” value is “dns^d” and the “% stimulation DOR” value was “did not stimulate GTPγS binding; also recorded: eliminating stimulation; also recorded: dns^d”. Moreover, at human KOR (CHO-KOR) [3], the “EC50 KOR” value is recorded as “dns^d” and the “% stimulation KOR” value is listed as “displayed no agonist effect; also recorded: eliminating stimulation; also recorded: dns^d”. Also, on rat MOR (C6-MOR) [4], the EC50 was determined as 9.3 nM. Also, the “% stimulation MOR” value at rat MOR (C6-MOR) [4] (dns: does not stimulate) is on record as 55 (3.4) %. The compound also returned a Ki at human KOR (CHO-KOR) [5] of 100 nM. The Ki on rat DOR (C6-DOR) [6] was found to be 15 nM.
`Cc1cc(O)cc(C)c1C[C@H](N)C(=O)N[C@@H]1CCNc2ccc(Cc3cccc(O)c3)cc21` [Compound 4e]: the inhibition constant Ki on rat MOR (C6-MOR) [1] was found to be 0.19 nM; at human KOR (CHO-KOR) [5], 16 nM; at rat DOR (C6-DOR) [6] it was 1.4 nM. Moreover, the EC50 was determined as 140 nM on rat DOR (C6-DOR) [2], 230 nM at human KOR (CHO-KOR) [3] and 4.8 nM on rat MOR (C6-MOR) [4]. For the same compound, the “% stimulation DOR” value on rat DOR (C6-DOR) [2] was 67% and 67 (1.6) %. In addition, the Emax at rat MOR (C6-MOR) [4] was 96%.
`Cc1cc(O)cc(C)c1C[C@H](N)C(=O)N[C@@H]1CCNc2ccc(Cc3ccccc3O)cc21` [Compound 4d]: the values for the Ki on rat MOR (C6-MOR) [1], at human KOR (CHO-KOR) [5] and on rat DOR (C6-DOR) [6] were 0.26 nM, 5.7 nM and 5.6 nM, respectively. For the same compound, the EC50 at rat DOR (C6-DOR) [2] stood at 1500 nM; on human KOR (CHO-KOR) [3], 270 nM; on rat MOR (C6-MOR) [4], 9.8 nM. The “% stimulation KOR” value at human KOR (CHO-KOR) [3] was 67% and 67 (3.5) %. Further, the Emax on rat MOR (C6-MOR) [4] was 89%.
Consider `COc1cccc2c1CC(Cc1ccc3c(c1)[C@H](NC(=O)[C@@H](N)Cc1c(C)cc(O)cc1C)CCN3)C2` (stereo partly drawn) [Compound 8a], for which, on rat DOR (C6-DOR) [2], the “EC50 DOR” value is “dns^d” and the “% stimulation DOR” value is recorded as “dns^d”. On human KOR (CHO-KOR) [3], the “EC50 KOR” value is reported as “dns^d” and the “% stimulation KOR” value is “low affinity KOR antagonists; also recorded: dns^d”. Moreover, the EC50 on rat MOR (C6-MOR) [4] stood at 1.9 nM. The “% stimulation MOR” value at rat MOR (C6-MOR) [4] (dns: does not stimulate) is recorded as 48 (2.9) %. The Ki at human KOR (CHO-KOR) [5] was determined as 67 nM. On rat DOR (C6-DOR) [6], this compound displayed a Ki of 2.3 nM.
As for `Cc1cc(O)cc(C)c1C[C@H](N)C(=O)N[C@@H]1CCNc2ccc(Cc3ccc(O)cc3)cc21` [Compound 4f], the Ki on rat MOR (C6-MOR) [1] is 1.7 nM. Moreover, at rat DOR (C6-DOR) [2], the “EC50 DOR” value is given as “dns^d” and the “% stimulation DOR” value is listed as “did not stimulate GTPγS binding; also recorded: dns^d”. In addition, at human KOR (CHO-KOR) [3], the “EC50 KOR” value is on record as “dns^d” and the “% stimulation KOR” value was “displayed no agonist effect; also recorded: dns^d”. Moreover, at rat MOR (C6-MOR) [4] ([35S]-GTPγS binding, mean (SEM), dns: does not stimulate), the “EC50 MOR” value is “dns”. Further, on rat MOR (C6-MOR) [4] (dns: does not stimulate), the “% stimulation MOR” value is “no stimulation of GTP binding and dns”. This compound showed a Ki at human KOR (CHO-KOR) [5] of 420 nM. Further, at rat DOR (C6-DOR) [6], the affinity, expressed as Ki, was 130 nM.
On to `Cc1cc(O)cc(C)c1C[C@H](N)C(=O)N[C@@H]1CCNc2ccc(CC3Cc4ccc(O)cc4C3)cc21` (stereo partly drawn) [Compound 8d], for which the Ki came out at 0.82 nM on rat MOR (C6-MOR) [1], 41 nM on human KOR (CHO-KOR) [5] and 15 nM on rat DOR (C6-DOR) [6]. For the same compound, on rat DOR (C6-DOR) [2], the “EC50 DOR” value was “dns”. The “% stimulation DOR” value at rat DOR (C6-DOR) [2] was “dns”. At human KOR (CHO-KOR) [3], the “EC50 KOR” value is reported as “dns”. Further, the “% stimulation KOR” value at human KOR (CHO-KOR) [3] was “low affinity KOR antagonists and dns”. On rat MOR (C6-MOR) [4], this compound returned an EC50 of 7 nM. The “% stimulation MOR” value at rat MOR (C6-MOR) [4] (dns: does not stimulate) is 16 (2.4) %.

(Values after PMC5691919 (ACS Chemical Neuroscience, 2017).)
